Results from ChEMBL document CHEMBL4270576, “Discovery of a benzenesulfonamide-based dual inhibitor of microsomal prostaglandin E2 synthase-1 and 5-lipoxygenase that favorably modulates lipid mediator biosynthesis in inflammation” (Eur J Med Chem, 2018).
Calls of active or inactive are those of the source. The calls are words filed in the database; no cut-off is given here.

Experiments:
[1] = target: T1, Polyunsaturated fatty acid lipoxygenase ALOX15 (Homo sapiens) (UniProt P16050); experiment: Modulation of 15-LO-mediated 15-HETE level in human M2 macrophages derived from IL4-polarized human monocyte derived macrophages at 3 uM preincubated for 15 mins followed by Escherichia coli (O6:K2:H1) challenge for 90 mins by LC-MS/MS analysis
T1 sequence (whole entry): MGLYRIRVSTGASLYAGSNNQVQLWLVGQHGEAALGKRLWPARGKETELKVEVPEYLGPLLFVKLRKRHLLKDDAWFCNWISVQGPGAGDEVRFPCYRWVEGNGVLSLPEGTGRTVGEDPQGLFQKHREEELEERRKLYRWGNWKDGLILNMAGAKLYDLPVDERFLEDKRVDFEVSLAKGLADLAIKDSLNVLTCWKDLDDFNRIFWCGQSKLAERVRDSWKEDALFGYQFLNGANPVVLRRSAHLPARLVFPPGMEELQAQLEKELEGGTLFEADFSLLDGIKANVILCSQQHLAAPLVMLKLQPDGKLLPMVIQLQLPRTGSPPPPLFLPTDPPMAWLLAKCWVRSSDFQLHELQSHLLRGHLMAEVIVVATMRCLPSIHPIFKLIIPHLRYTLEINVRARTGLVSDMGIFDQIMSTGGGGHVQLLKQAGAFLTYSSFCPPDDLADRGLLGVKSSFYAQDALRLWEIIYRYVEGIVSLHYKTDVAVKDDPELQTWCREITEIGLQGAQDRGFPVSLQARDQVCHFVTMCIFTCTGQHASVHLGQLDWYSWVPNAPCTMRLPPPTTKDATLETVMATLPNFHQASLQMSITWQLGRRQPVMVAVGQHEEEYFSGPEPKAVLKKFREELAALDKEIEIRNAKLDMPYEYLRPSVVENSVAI
In short: (§1)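 Monocytes differentiated 6 days with M-CSF (20 ng/ml), then polarized 48 h with IL-4 20 ng/ml (M2). Cells (2 × 10^6) in PBS/1 mM CaCl2 pre-incubated 15 min at 37 °C with 3 µM compound or 0.1% DMSO, then challenged with E. coli O6:K2:H1 (1:50) for 90 min. Lipid mediators extracted by SPE with deuterated internal standards and quantified by UPLC-MS/MS as % of vehicle.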

[2] = target: T2, Polyunsaturated fatty acid 5-lipoxygenase (Homo sapiens, UniProt P09917); experiment: Inhibition of 5-LO in human neutrophils using arachidonic acid as substrate assessed as reduction in 5-LO product formation preincubated for 15 mins followed by substrate addition measured after 10 mins in presence of Ca2+ ionophore A23187 by HPLC analysis
T2 sequence (P09917 whole entry): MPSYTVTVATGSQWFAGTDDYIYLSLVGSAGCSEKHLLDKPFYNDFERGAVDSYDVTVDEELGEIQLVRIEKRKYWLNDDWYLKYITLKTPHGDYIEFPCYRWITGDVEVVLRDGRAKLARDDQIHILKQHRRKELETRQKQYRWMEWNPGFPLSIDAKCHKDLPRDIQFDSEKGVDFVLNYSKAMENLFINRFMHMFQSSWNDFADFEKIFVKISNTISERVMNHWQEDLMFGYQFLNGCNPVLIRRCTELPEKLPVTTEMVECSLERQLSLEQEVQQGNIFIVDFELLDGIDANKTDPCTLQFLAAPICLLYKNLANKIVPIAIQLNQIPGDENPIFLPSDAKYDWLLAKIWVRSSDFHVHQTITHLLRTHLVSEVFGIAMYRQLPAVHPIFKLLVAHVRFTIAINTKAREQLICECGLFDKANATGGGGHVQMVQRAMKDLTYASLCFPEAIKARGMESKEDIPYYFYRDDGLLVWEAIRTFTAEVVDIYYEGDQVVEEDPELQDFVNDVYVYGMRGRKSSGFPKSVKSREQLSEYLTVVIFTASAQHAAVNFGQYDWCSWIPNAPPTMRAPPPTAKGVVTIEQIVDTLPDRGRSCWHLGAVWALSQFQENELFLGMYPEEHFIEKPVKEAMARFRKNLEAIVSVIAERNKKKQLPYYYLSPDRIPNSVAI
In short: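 Human neutrophils (5 × 10^6 in 1 ml PBS with 1 mg/ml glucose) pre-incubated 15 min at 37 °C with compound or 0.1% DMSO, then activated with 1 mM CaCl2 and 2.5 µM A23187, with or without 20 µM AA; 5-LO products measured after 10 min. Residual activity at 10 µM; IC50 by nonlinear regression from 4-5 concentrations; mean ± SEM, n=3-4.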

[3] = organism: Homo sapiens; experiment: Modulation of LO-mediated PDX level in human M2 macrophages derived from IL4-polarized human monocyte derived macrophages at 3 uM preincubated for 15 mins followed by Escherichia coli (O6:K2:H1) challenge for 90 mins by LC-MS/MS analysis; in short: as §1
[4] = target: Cyclooxygenase (Homo sapiens, UniProt P35354+P23219); experiment: Modulation of COX1/2-mediated PGF2a level in human M1 macrophages derived from LPS/IFNgamma-polarized human monocyte derived macrophages at 3 uM preincubated for 15 mins followed by Escherichia coli (O6:K2:H1) challenge for 90 mins by LC-MS/MS analysis; assay type: protein assay; details: 1.5 h
In short: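 Monocytes differentiated 6 days with GM-CSF (20 ng/ml) in RPMI/10% FCS, then polarized 48 h with LPS 100 ng/ml plus IFN-γ 20 ng/ml (M1). Cells (2 × 10^6) in PBS with 1 mM CaCl2 pre-incubated 15 min at 37 °C with 3 µM compound or 0.1% DMSO, then E. coli O6:K2:H1 (1:50) for 90 min. Methanol with deuterated standards added; SPE; UPLC-MS/MS; expressed as % of vehicle.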

[5] = target: T1, Polyunsaturated fatty acid lipoxygenase ALOX15 (Homo sapiens); experiment: Modulation of 15-LO-mediated 15-HEPE level in human M2 macrophages derived from IL4-polarized human monocyte derived macrophages at 3 uM preincubated for 15 mins followed by Escherichia coli (O6:K2:H1) challenge for 90 mins by LC-MS/MS analysis; in short: as §1
[6] = system: Mus musculus; experiment: Antiinflammatory activity in CD-1 mouse assessed as reduction in zymosan-induced LTC4 formation in peritoneal cavity at 10 mg/kg, ip preincubated for 30 mins followed by zymosan addition measured after 30 mins by ELISA; assay type: functional, organism-based
In short: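 CD-1 male mice (6-8 weeks), n=6 per group, given 10 mg/kg i.p. in 2% DMSO/saline vehicle 30 min before i.p. zymosan (500 µL of 2 mg/mL suspension). Peritoneal cavity washed with 3 ml PBS 30 min after zymosan; LTC4 measured in exudate. One-way ANOVA with Bonferroni test.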

[7] = organism: Homo sapiens; experiment: Modulation of LO-mediated MaR1 level in human M2 macrophages derived from IL4-polarized human monocyte derived macrophages at 3 uM preincubated for 15 mins followed by Escherichia coli (O6:K2:H1) challenge for 90 mins by LC-MS/MS analysis; in short: as §1

Activity [1]: 135%
IC50 [2]: 0.4 µM
Activity [3]: 125%
Activity [4]: 142%
Activity [5]: 125%
Activity [7]: 141%
SMILES: O=C(O)c1ccc(N(Cc2cccc(OCc3ccccc3)c2)S(=O)(=O)c2ccc(-c3ccccc3)cc2)cc1
Activity [6]: Active
